The record followed here is ChEMBL document CHEMBL2202986, “Guaianolide sesquiterpene lactones, a source to discover agents that selectively inhibit acute myelogenous leukemia stem and progenitor cells” (J Med Chem, 2012).

Structures are written as SMILES.

One may read the MRT inf as the average time that molecules of a dose stay in the body. One may read the Tmax as the time from dosing to the highest level. For orientation: AUC(0-t) means the area under the concentration-time curve up to a stated or last time point. As usually defined, the bioavailability is dose-corrected exposure relative to a reference, in per cent. By half-life is commonly meant the time in which the quantity being followed falls by half. A word on the MRT last: it is a mean duration of stay, worked out from the concentration-time curve.

Series [1] has as its system Mus musculus. As to the kind of experiment: Toxicity in BALB/c mouse assessed as pathological changes in lung at 1000 mg/kg, po administered as single dose by hematoxylin-eosin staining method. The class given is organism-based. On the set-up: dose 1000 mg/kg, route oral. As to conditions: in vivo; call rule not given here. Put shortly: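 BALB/c mice, 16 in total (8 male, 8 female). DMAMCL was given by gavage as an aqueous solution, either 1000 mg/kg once or 500 mg/kg every day for seven doses. Controls were untreated and water-vehicle mice. Mice were killed 1 week after dosing. Heart, liver, spleen, lung and kidney were fixed in 10% neutral-buffered formalin, paraffin-embedded, cut into 3 μm sections, H&E-stained and examined microscopically for gross morphology.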

Series [2] in a line: Mean retention time (0 to infinity) in mouse at 100 mg/kg, iv. It is filed as ADME, organism-based. On the set-up: dose 100 mg/kg, route intravenous. The note with it: in vivo. Put shortly: (§1)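 Male Kunming mice (20 2 g), fasted 12 h before dosing with water available, given DMAMCL as an aqueous solution iv (n = 5). Blood was drawn from the orbital veins at set times. DMAMCL and MCL in plasma were measured, and parameters were derived by a noncompartmental model.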

Series [3] can be described thus: Tmax in mouse at 150 mg/kg, po. It is filed as ADME, organism-based. On the set-up: dose 150 mg/kg, route oral. As to conditions: in vivo. The method, boiled down:
(§2)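 Male Kunming mice (20 2 g), fasted 12 h before dosing with water available, given DMAMCL as an aqueous solution po (n = 5). Blood was drawn from the orbital veins at set times. Plasma DMAMCL and MCL were followed, and parameters came from noncompartmental analysis.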

Series [4] in a line: Cytotoxicity against human leukemia stem/progenitor cells assessed as cell viability at 5 uM after 18 hrs by annexin-V labeling-based flow cytometry. As to conditions: in the assay text read “leukemia cells” for “leukemia stem/progenitor cells”, read-out: Activity. It is filed as functional. The method, boiled down: (§3)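 Primary leukemia cells from AML patient blood were treated for 18 h in serum-free IMDM, then stained with CD34-APC and CD38-PECy7 for 30 min. After washing in cold PBS, cells were labelled with Annexin-V–FITC/PI for 15 min at room temperature and read by flow cytometry. Viability of total and CD34⁺ cells was normalized to untreated controls (mean, SD).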
Background: A flow cytometer gives signals particle by particle.

The subject of series [5] is Mus musculus. As to the kind of experiment: Toxicity in BALB/c mouse assessed as pathological changes in liver at 500 mg/kg, po administered every day for 7 days by hematoxylin-eosin staining method. The note with it: in vivo, 168 h.
A short description of series [6]: AUC (0 to t) in mouse at 150 mg/kg, po. The class given is ADME, organism-based. On the set-up: dose 150 mg/kg, route oral. As to conditions: plasma. Put shortly: as §2
The nature of series [7]: Cytotoxicity against human leukemia stem/progenitor cells assessed as viable CD34+ cells at 5 uM after 18 hrs by annexin-V labeling-based flow cytometry. It is filed as functional, CD34+ cell. Put shortly:
as §3

Series [8] in a line: Antitumor activity against mixed-lineage human leukemia cells xenografted in NOD/SCID mouse assessed as reduction of CD45+CD33+ cells in bone marrow at 100 mg/kg, po qd administered every other day total of seven doses starting from 8 weeks post grafting measured on day 35 (reference value: 9.8 %). On the set-up: scale not given: the % may be the effect or the level left. It is filed as functional, Leukemia cell. (A xenograft is tissue or cells of one species grown in another, often human tumour cells in immunodeficient mice.)

Series [9] in a line: Drug degradation in HEPES buffer at pH <5 assessed as release of MCL. The class given is physicochemical. The method, boiled down:
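A 20 μL aliquot of prodrug solution was added to 980 μL HEPES buffer (pH 7.4, or below 5.0) and incubated at 37 °C. Samples were withdrawn over time, and prodrug and released parent were quantified by HPLC (mean, SD, n = 4).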

The nature of series [10]: Cytotoxicity against human leukemia stem/progenitor cells assessed as viable CD34+ cells at 10 uM after 18 hrs by annexin-V labeling-based flow cytometry. It is filed as functional, CD34+ cell.
Series [11] is described as follows: Oral bioavailability in mouse at 150 mg/kg. The note with it: in vivo. The class given is ADME, organism-based.
The nature of series [12]: Toxicity in po dosed BALB/c mouse administered every day for 7 days. As to conditions: in vivo.
Series [13] can be described thus: Half life in mouse at 150 mg/kg, po. It is filed as ADME, organism-based. On the set-up: dose 150 mg/kg, route oral. The note with it: in vivo. Put shortly: as §2
Series [14] can be described thus: Antitumor activity against human leukemia stem/progenitor cells xenografted in NOD/SCID mouse assessed as survival rate at 100 mg/kg, po qd administered every other day total of seven doses starting from 8 weeks post grafting measured on day 85. It is filed as functional. The method, boiled down: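 NOD/SCID mice were sublethally irradiated (280cGay), then 6−10 h later given primary AML M5 patient cells via tail vein in PBS. From 8 weeks postinoculation, aqueous solution was given orally at 100 mg/kg every other day for seven doses. Survival was followed, Kaplan−Meier, n = 6 per treated group and n = 7 untreated controls. Survivors at day 85 had bone marrow analysed for human CD45⁺CD33⁺ cells.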

Series [15] in a line: Mean retention time (0 to t) in mouse at 100 mg/kg, iv. On the set-up: dose 100 mg/kg, route intravenous. As to conditions: in vivo. The class given is ADME, organism-based. Put shortly: as §1
Series [16] is described as follows: Mean retention time (0 to infinity) in mouse at 150 mg/kg, po. It is filed as ADME, organism-based. On the set-up: dose 150 mg/kg, route oral. As to conditions: in vivo. Put shortly:
as §2

Series [17] is described as follows: Mean retention time (0 to t) in mouse at 150 mg/kg, po. The note with it: in vivo. The class given is ADME, organism-based. On the set-up: dose 150 mg/kg, route oral. The method, boiled down:
as §2

The test system of series [18] is Mus musculus. As to the kind of experiment: Toxicity in BALB/c mouse assessed as pathological changes in kidney at 500 mg/kg, po administered every day for 7 days by hematoxylin-eosin staining method. The note with it: in vivo, 168 h.

For `CC1=C2CC[C@@](C)(O)[C@@H]2[C@H]2OC(=O)[C@@H](CN(C)C)[C@@H]2CC1.Cl` [DIMETHYLAMINOMICHELIOLIDE HYDROCHLORIDE], the Activity entry is “Non-toxic” in series [1]; “Non-toxic” in series [5]; 72.9% in series [7]; 0.14% in series [8]; 60.4% in series [10]; “Non-toxic” in series [18]. Moreover, the MRT inf came out at 3.52 h in series [2] and 9.85 h in [16]. For the same compound, the Tmax in series [3] stood at 0.19 h. Also, in series [4], the viability at 5 µM was 77.6%. In series [6], this compound yielded an exposure AUC(0-t) of 49600 ng·h/mL. For the same compound, the Drug degradation entry in [9] is given as “Not Active”. This compound displayed a bioavailability in series [11] of 75%. Moreover, the MTD at 168 h in series [12] was determined as 500 mg/kg. In series [13], the half-life is 9.82 h. In addition, the survival at 100 mg/kg in series [14] is 33%. The MRT last came to 1.51 h in series [15] and 8.85 h in series [17].
